According to ChEMBL document CHEMBL4184147, “Polyphenolic Phytochemicals in Cancer Prevention and Therapy: Bioavailability versus Bioefficacy” (J Med Chem, 2017):

Tests used:
NCI-H460 [1] = experiment: Cytotoxicity against human NCI-H460 cells assessed as decrease in cell viability after 48 hrs by MTT assay; format: functional, cell-based; conditions: NCI-H460, 48 h
BXPC-3 [2] = experiment: Cytotoxicity against human BxPC3 cells assessed as decrease in cell viability after 48 hrs by MTT assay; format: functional, cell-based; conditions: BXPC-3, 48 h
PANC-1 [3] = experiment: Cytotoxicity against human PANC1 cells assessed as decrease in cell viability after 48 hrs by MTT assay; format: functional, cell-based; conditions: PANC-1, 48 h
[4] = Cytotoxicity against human MML1 cells assessed as decrease in cell viability after 48 hrs by MTT assay; format: functional, cell-based
SK-MEL-2 [5] = experiment: Cytotoxicity against human SK-MEL-2 cells assessed as decrease in cell viability after 48 hrs by MTT assay; format: functional, cell-based; conditions: SK-MEL-2, 48 h
MDA-MB-231 [6] = experiment: Cytotoxicity against human MDA-MB-231 cells assessed as cell viability at 34 uM after 48 hrs by MTT assay; format: functional; conditions: MDA-MB-231, 48 h, read-out: Activity
T47D [7] = experiment: Cytotoxicity against human T47D cells assessed as cell viability at 34 uM after 48 hrs by MTT assay; format: functional; conditions: read-out: Activity
HT-29 [8] = experiment: Cytotoxicity against human HT-29 cells assessed as cell viability at 34 uM after 48 hrs by MTT assay; format: functional; conditions: HT-29, 48 h, read-out: Activity
BXPC-3 [9] = experiment: Cytotoxicity against human BxPC3 cells assessed as cell viability at 34 uM after 48 hrs by MTT assay; format: functional; conditions: BXPC-3, 48 h, read-out: Activity
PANC-1 [10] = experiment: Cytotoxicity against human PANC1 cells assessed as cell viability at 34 uM after 48 hrs by MTT assay; format: functional; conditions: PANC-1, 48 h, read-out: Activity
[11] = Cytotoxicity against human MML1 cells assessed as cell viability at 34 uM after 48 hrs by MTT assay; format: functional; conditions: read-out: Activity
SK-MEL-2 [12] = experiment: Cytotoxicity against human SK-MEL-2 cells assessed as cell viability at 34 uM after 48 hrs by MTT assay; format: functional; conditions: SK-MEL-2, 48 h, read-out: Activity
U-87 MG [13] = experiment: Cytotoxicity against human U87 cells assessed as cell viability at 34 uM after 48 hrs by MTT assay; format: functional, U-87MG ATCC; conditions: read-out: Activity
LN-229 [14] = experiment: Cytotoxicity against human LN229 cells assessed as cell viability at 34 uM after 48 hrs by MTT assay; format: functional; conditions: LN-229, 48 h, read-out: Activity
[15] = Cmax in mouse at 10 mg/kg, iv by LC-MS/MS method; format: ADME, organism-based; parameters: dose 10 mg/kg, route intravenous; conditions: in vivo
Procedure, shortened: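 Mouse iv dosing used polyphenol dissolved in DMSO:ethanol (2:1), with total injected volume never above 30 μL. Plasma levels were measured by previously described methods.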

[16] = Tmax in mouse at 10 mg/kg, iv by LC-MS/MS method; format: ADME, organism-based; conditions: in vivo
Procedure, shortened: (§1)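 For IV dosing, compound dissolved in DMSO:ethanol (2:1), total volume no more than 30 μL. For oral dosing, compound given in a self-microemulsifying delivery system (60% surfactant, emulsifier OP:Cremophor EL 1:1; 30% PEG 400; 10% ethyl oleate), total volume no more than 100 μL. Plasma levels measured by previously described methods.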

[17] = Plasma concentration in mouse at 100 mg/kg, po at 60 mins by LC-MS/MS method; format: ADME, organism-based; procedure, shortened: as §1
[18] = Plasma concentration in mouse at 10 mg/kg, iv at 60 mins by LC-MS/MS method; format: ADME, organism-based; procedure, shortened: as §1
[19] = Cmax in mouse at 100 mg/kg, po by HPLC method; format: ADME, organism-based; parameters: dose 100 mg/kg, route oral; conditions: in vivo
Procedure, shortened: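 For oral dosing, polyphenol was dissolved in a self-microemulsifying delivery system: 60% surfactant (emulsifier OP:Cremophor EL 1:1), 30% cosurfactant (PEG 400) and 10% oil (ethyl oleate). Total volume given was never above 100 μL. Plasma levels were quantified by previously described methods.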

[20] = Tmax in mouse at 100 mg/kg, po by HPLC method; format: ADME, organism-based; conditions: in vivo
Procedure, shortened: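 Given orally in a self-microemulsifying delivery system (60% surfactant, emulsifier OP:Cremophor EL 1:1; 30% PEG 400 cosurfactant; 10% ethyl oleate oil), total volume no more than 100 μL. Plasma levels measured by previously described methods.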

A-375 = experiment: Cytotoxicity against human A375 cells assessed as decrease in cell viability at 20 uM after 48 hrs by SRB method relative to control; format: functional
A549 [21] = experiment: Cytotoxicity against human A549 cells assessed as decrease in cell viability at 20 uM after 48 hrs by SRB method relative to control; format: functional
HT-29 [22] = experiment: Cytotoxicity against human HT-29 cells assessed as decrease in cell viability at 20 uM after 48 hrs by SRB method relative to control; format: functional
MCF7 = experiment: Cytotoxicity against human MCF7 cells assessed as decrease in cell viability at 20 uM after 48 hrs by SRB method relative to control; format: functional
[23] = Plasma concentration in mouse at 10 mg/kg, iv at 120 mins by LC-MS/MS method; format: ADME, organism-based; procedure, shortened: as §1
A549 [24] = experiment: Cytotoxicity against human A549 cells assessed as cell viability at 34 uM after 48 hrs by trypan blue exclusion and LDH release; conditions: A549, 48 h
U-87 MG [25] = experiment: Cytotoxicity against human U87 cells assessed as decrease in cell viability after 48 hrs by trypan blue exclusion and LDH release
T47D [26] = experiment: Cytotoxicity against human T47D cells assessed as decrease in cell viability after 48 hrs by trypan blue exclusion and LDH release
A549 [27] = experiment: Cytotoxicity against human A549 cells assessed as decrease in cell viability after 48 hrs by trypan blue exclusion and LDH release; conditions: A549, 48 h
COLO 201 [28] = experiment: Cytotoxicity against human COLO201 cells assessed as cell viability at 34 uM after 48 hrs by trypan blue exclusion and LDH release; conditions: COLO 201, 48 h
HT-29 [29] = experiment: Cytotoxicity against human HT-29 cells assessed as decrease in cell viability after 48 hrs by trypan blue exclusion and LDH release; conditions: HT-29, 48 h
LN-229 [30] = experiment: Cytotoxicity against human LN229 cells assessed as decrease in cell viability after 48 hrs by trypan blue exclusion and LDH release; conditions: LN-229, 48 h
NCI-H460 [31] = experiment: Cytotoxicity against human NCI-H460 cells assessed as cell viability at 34 uM after 48 hrs by trypan blue exclusion and LDH release; conditions: NCI-H460, 48 h
COLO 201 [32] = experiment: Cytotoxicity against human COLO201 cells assessed as decrease in cell viability after 48 hrs by trypan blue exclusion and LDH release; conditions: COLO 201, 48 h
MDA-MB-231 [33] = experiment: Cytotoxicity against human MDA-MB-231 cells assessed as decrease in cell viability after 48 hrs by trypan blue exclusion and LDH release; conditions: MDA-MB-231, 48 h
MDA-MB-231 [34] = experiment: Cytotoxicity against human MDA-MB-231 cells assessed as cell viability at 14 uM after 48 hrs by MTT assay; format: functional; conditions: MDA-MB-231, 48 h, read-out: Activity
T47D [35] = experiment: Cytotoxicity against human T47D cells assessed as cell viability at 14 uM after 48 hrs by MTT assay; format: functional; conditions: read-out: Activity
HT-29 [36] = experiment: Cytotoxicity against human HT-29 cells assessed as cell viability at 14 uM after 48 hrs by MTT assay; format: functional; conditions: HT-29, 48 h, read-out: Activity
COLO 201 [37] = experiment: Cytotoxicity against human COLO201 cells assessed as cell viability at 14 uM after 48 hrs by MTT assay; format: functional; conditions: COLO 201, 48 h, read-out: Activity
A549 [38] = experiment: Cytotoxicity against human A549 cells assessed as cell viability at 14 uM after 48 hrs by MTT assay; format: functional; conditions: A549, 48 h, read-out: Activity
NCI-H460 [39] = experiment: Cytotoxicity against human NCI-H460 cells assessed as cell viability at 14 uM after 48 hrs by MTT assay; format: functional; conditions: NCI-H460, 48 h, read-out: Activity
BXPC-3 [40] = experiment: Cytotoxicity against human BxPC3 cells assessed as cell viability at 14 uM after 48 hrs by MTT assay; format: functional; conditions: BXPC-3, 48 h, read-out: Activity
PANC-1 [41] = experiment: Cytotoxicity against human PANC1 cells assessed as cell viability at 14 uM after 48 hrs by MTT assay; format: functional; conditions: PANC-1, 48 h, read-out: Activity
[42] = Cytotoxicity against human MML1 cells assessed as cell viability at 14 uM after 48 hrs by MTT assay; format: functional; conditions: read-out: Activity
SK-MEL-2 [43] = experiment: Cytotoxicity against human SK-MEL-2 cells assessed as cell viability at 14 uM after 48 hrs by MTT assay; format: functional; conditions: SK-MEL-2, 48 h, read-out: Activity
U-87 MG [44] = experiment: Cytotoxicity against human U87 cells assessed as cell viability at 14 uM after 48 hrs by MTT assay; format: functional, U-87MG ATCC; conditions: read-out: Activity
LN-229 [45] = experiment: Cytotoxicity against human LN229 cells assessed as cell viability at 14 uM after 48 hrs by MTT assay; format: functional; conditions: LN-229, 48 h, read-out: Activity
Homo sapiens = experiment: Renal toxicity in patient assessed as decrease in glomerular flow rate at 1400 mg/m'2, iv administered as bolus dose measured after 24 hrs relative to control; format: organism-based; parameters: scale not given: the % may be the effect or the level left; conditions: in vivo

| SMILES | IC50 (NCI-H460 [1]) [µM] | IC50 (BXPC-3 [2]) [µM] | IC50 (PANC-1 [3]) [µM] | IC50 [4] [µM] | IC50 (SK-MEL-2 [5]) [µM] | Cmax [15] [µM] | Tmax [16] [min] | concentration at 1 h [17] [µM] | concentration at 1 h [18] [µM] | Cmax [19] [µM] | Tmax [20] [min] | IC50 (U-87 MG [25]) [µM] | IC50 (T47D [26]) [µM] | IC50 (A549 [27]) [µM] | IC50 (HT-29 [29]) [µM] | IC50 (LN-229 [30]) [µM] | IC50 (COLO 201 [32]) [µM] | IC50 (MDA-MB-231 [33]) [µM] | other results |
| --- | --- | --- | --- | --- | --- | --- | --- | --- | --- | --- | --- | --- | --- | --- | --- | --- | --- | --- | --- |
| COc1cc(/C=C/c2ccc(O)cc2)cc(OC)c1 [PTEROSTILBENE] | 17 | 31 | 50 | 17 | 17 | 67 | 5 | < 1 | 15 | 25 | 10 | 34 | 35 | 26 | 28 | 14 | 29 | 63 | viability at 34 µM (MDA-MB-231 [6]): 90%; viability at 34 µM (T47D [7]): 91%; viability at 34 µM (HT-29 [8]): 96%; viability at 34 µM (BXPC-3 [9]): 97%; viability at 34 µM (PANC-1 [10]): 94%; viability at 34 µM [11]: 87%; viability at 34 µM (SK-MEL-2 [12]): 85%; viability at 34 µM (U-87 MG [13]): 103%; viability at 34 µM (LN-229 [14]): 98%; Activity (A-375): 30%; Activity (A549 [21]): 40%; Activity (HT-29 [22]): 10%; Activity (MCF7): 25%; concentration at 2 h [23]: < 1 µM; viability at 34 µM (A549 [24]): 81%; viability at 34 µM (COLO 201 [28]): 95%; viability at 34 µM (NCI-H460 [31]): 83% |
| O=c1c(O)c(-c2ccc(O)c(O)c2)oc2cc(O)cc(O)c12 [QUERCETIN] | 12 | 16 | 62 | 15 | 12 | 27 | 5 | < 1 | < 1 | 8 | 15 | 23 | 11 | 13 | 18 | 12 | 19 | 20 | viability at 14 µM (MDA-MB-231 [34]): 103%; viability at 14 µM (T47D [35]): 100%; viability at 14 µM (HT-29 [36]): 94%; viability at 14 µM (COLO 201 [37]): 101%; viability at 14 µM (A549 [38]): 104%; viability at 14 µM (NCI-H460 [39]): 95%; viability at 14 µM (BXPC-3 [40]): 96%; viability at 14 µM (PANC-1 [41]): 102%; viability at 14 µM [42]: 103%; viability at 14 µM (SK-MEL-2 [43]): 97%; viability at 14 µM (U-87 MG [44]): 97%; viability at 14 µM (LN-229 [45]): 106%; Activity (Homo sapiens): 20% |
